Results as given in PMC3331960 (Nature chemical biology, 2012).
Where “and” joins values, the source holds several entries; their conditions need not be identical. Equal entries are not always repeated. One block for each molecule: values may come before it. Where no end group is shown, it is not given here. The star is where a group is joined. Biotin = O=C1N[C@H]2[C@H](CS[C@H]2CCCCC(=O)*)N1

Tests used:
TIR1-IAA7 = target: T1, TIR1-IAA7 (Arabidopsis thaliana, UniProt Q38825+Q570C0); experiment: [3H]-IAA radioligand binding; conditions: for Ki: Ki (Mean ± SEM), TIR1-IAA7, cold competitor vs [3H] IAA
T1 sequence (Q570C0 1-594): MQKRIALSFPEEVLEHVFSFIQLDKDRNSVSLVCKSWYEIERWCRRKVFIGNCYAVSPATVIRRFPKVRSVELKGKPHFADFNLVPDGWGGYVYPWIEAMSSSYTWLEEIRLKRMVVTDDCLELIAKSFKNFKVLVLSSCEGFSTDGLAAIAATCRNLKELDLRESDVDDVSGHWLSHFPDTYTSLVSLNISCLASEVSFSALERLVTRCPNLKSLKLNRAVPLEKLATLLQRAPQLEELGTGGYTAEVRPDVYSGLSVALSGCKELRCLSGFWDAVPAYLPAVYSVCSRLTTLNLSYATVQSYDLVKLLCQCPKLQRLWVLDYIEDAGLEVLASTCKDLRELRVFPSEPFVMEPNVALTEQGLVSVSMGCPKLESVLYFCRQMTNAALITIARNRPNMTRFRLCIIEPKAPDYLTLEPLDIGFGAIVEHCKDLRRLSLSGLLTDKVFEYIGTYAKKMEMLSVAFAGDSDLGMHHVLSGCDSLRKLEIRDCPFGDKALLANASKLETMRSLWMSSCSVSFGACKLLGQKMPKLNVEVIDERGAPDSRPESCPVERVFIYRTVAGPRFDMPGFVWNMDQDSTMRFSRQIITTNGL
T1 sequence (Q39255 1-160 partner): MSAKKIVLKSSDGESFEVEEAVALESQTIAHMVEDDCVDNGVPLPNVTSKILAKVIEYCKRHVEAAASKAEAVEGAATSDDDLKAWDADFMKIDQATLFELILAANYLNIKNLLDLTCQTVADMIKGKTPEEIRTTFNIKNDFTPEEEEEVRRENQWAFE
T1 sequence (Q38825 1-243): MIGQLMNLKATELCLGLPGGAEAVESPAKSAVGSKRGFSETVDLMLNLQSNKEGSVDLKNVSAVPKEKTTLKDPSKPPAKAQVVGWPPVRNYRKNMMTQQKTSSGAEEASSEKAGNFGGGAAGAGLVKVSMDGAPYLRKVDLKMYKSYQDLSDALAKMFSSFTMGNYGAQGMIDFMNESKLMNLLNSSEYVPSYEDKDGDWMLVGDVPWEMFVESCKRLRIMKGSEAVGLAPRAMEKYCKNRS
Outline: (§1)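 ASK1-TIR1 or ASK1-AFB5 (0.44 μg, insect cells) with E. coli GST-IAA7 (1:10 molar), >1 h at 4°C in pH 8.0 Tris binding buffer. KD from [³H]-IAA saturation binding. Ki from competition with cold 1-NAA, 2,4-D or picloram against fixed [³H]-IAA (5–100 nM), fitted to a one-site competition model by nonlinear regression. Filter binding with scintillation read-out; triplicates.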

AFB5-IAA7 = AFB5-IAA7 (Arabidopsis thaliana, UniProt Q38825+Q9LTX2); experiment: [3H]-IAA radioligand binding
Outline: as §1

TIR1-IAA7 DII [1] = target: T2, TIR1-IAA7 DII (Arabidopsis thaliana, UniProt Q38825+Q570C0, DEL96-243); experiment: Surface plasmon resonance, TIR1 over immobilized IAA7 DII peptide; format: binding; conditions: for dissociation of the TIR1-IAA7 DII complex (SPR): 50 μM ligand concentration; for TIR1 association with the DII peptide (SPR): co-injection of TIR1 with auxin, vs no auxin
TIR1-IAA7 interaction = target: T3, TIR1-IAA7 interaction (Arabidopsis thaliana, UniProt Q38825+Q570C0); experiment: LexA yeast two-hybrid, auxin-induced TIR1-IAA7 interaction; format: cell-based; conditions: 50 μM auxins in selective media
T3 sequence (Q570C0 1-594): T1 sequence (Q570C0 1-594)
T3 sequence (Q38825 1-243): T1 sequence (Q38825 1-243)

AFB5-IAA7 DII = AFB5-IAA7 DII (Arabidopsis thaliana, UniProt Q38825+Q9LTX2, DEL96-243); experiment: Surface plasmon resonance, AFB5 over immobilized IAA7 DII peptide; format: binding; conditions: 50 μM picloram
[2] = test system: Arabidopsis wild type plants (Col-0); experiment: Root elongation assay of seedlings; format: in vivo, Arabidopsis thaliana; conditions: 40 or 80 nM 2,4-D, 4 days, Col-0 seedlings
Outline: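 Seedlings grown 5 days on MS medium, then transferred to medium with 2,4-D. Root elongation was measured after 4 more days and expressed as a proportion of growth without auxin. Col-0, tir1-1 and tir1-1 afb2-3 were tested; error bars are STDEV.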

TIR1-IAA14 = TIR1-IAA14 (Arabidopsis thaliana, UniProt Q38832+Q570C0); experiment: [3H]-IAA homologous competitive binding, TIR1-IAA14; conditions: TIR1-IAA14, homologous competition
Outline: (§2)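 Homologous competition: insect-cell ASK1-TIR1 (0.44 μg) plus E. coli GST-Aux/IAA (1:10 molar), in pH 8.0 Tris binding buffer, >1 h at 4°C. Fixed [³H]-IAA (5, 10, 25 or 100 nM, kept below half the IC50) with rising cold IAA. Filter binding, scintillation counting. Specific binding fitted to a one-site competition model by nonlinear regression. Independent assays run in triplicate.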

TIR1-IAA3 = TIR1-IAA3 (Arabidopsis thaliana, UniProt Q38822+Q570C0); experiment: [3H]-IAA saturation binding, TIR1-IAA3; conditions: Kd (Mean ± SEM)
Outline: (§3)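 Saturation binding: insect-cell ASK1-TIR1 (0.44 μg) with GST-tagged full-length, truncated or degron-mutated IAA protein from E. coli (1:10 molar). Incubated >1 h at 4°C in pH 8.0 Tris/NaCl/glycerol/Tween buffer with at least six [³H]-IAA concentrations either side of the KD. Filter-trapped and scintillation counted; nonspecific binding determined with 1000x cold IAA. KD by nonlinear regression; independent assays in triplicate.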

TIR1-IAA17 = TIR1-IAA17 (Arabidopsis thaliana, UniProt P93830+Q570C0); experiment: [3H]-IAA homologous competitive binding, TIR1-IAA17; conditions: Kd (Mean ± SEM), TIR1-IAA17, homologous competition
Outline: as §2

TIR1-IAA1 = TIR1-IAA1 (Arabidopsis thaliana, UniProt P49677+Q570C0); experiment: [3H]-IAA homologous competitive binding, TIR1-IAA1; conditions: Kd (Mean ± SEM), TIR1-IAA1, homologous competition
Outline: as §2

TIR1-IAA28 = TIR1-IAA28 (Arabidopsis thaliana, UniProt Q570C0+Q9XFM0); experiment: [3H]-IAA homologous competitive binding, TIR1-IAA28; conditions: Kd (Mean ± SEM), TIR1-IAA28, homologous competition
Outline: as §2

TIR1-IAA12 GWPPVR = TIR1-IAA12 GWPPVR (Arabidopsis thaliana, UniProt Q38830+Q570C0, G77R/I76V); experiment: [3H]-IAA saturation binding, TIR1-IAA12 GWPPVR
Outline: as §3

TIR1-IAA31 = TIR1-IAA31 (Arabidopsis thaliana, UniProt Q570C0+Q8H174); experiment: [3H]-IAA binding, TIR1-IAA31
Outline: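 ASK1-TIR1 (insect cells, 0.44 μg) and full-length GST-IAA31 (E. coli, 1:10 molar) were incubated with [³H]-IAA >1 h at 4°C in pH 8.0 Tris buffer, then filter-bound and scintillation counted. KD came from nonlinear regression of saturation and/or homologous competition binding data; independent assays run in triplicate.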

TIR1-DI-DII = TIR1-DI-DII (Arabidopsis thaliana, UniProt Q38825+Q570C0); experiment: [3H]-IAA saturation binding, TIR1-DI-DII
Outline: as §3

TIR1-IAA7 DII [3] = target: T2, TIR1-IAA7 DII; experiment: [3H]-IAA saturation binding, TIR1 with biotinylated IAA7 DII peptide; conditions: Kd (Mean ± SEM), TIR1-biotinylated peptide DII of IAA7, saturation binding
TIR1-IAA7^axr2-1 = TIR1-IAA7^axr2-1 (Arabidopsis thaliana, UniProt Q38825+Q570C0, P87S); experiment: [3H]-IAA binding at 200 nM, TIR1-IAA7 axr2-1; conditions: 200 nM [3H] IAA
Outline: (§4)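 ASK1-TIR1 (tagged, co-expressed in Hi5 insect cells) and GST-Aux/IAA or mutant (E. coli), at 0.44 μg and 1:10 molar ratio as applicable, or synthetic biotinylated degron peptide. Incubated >1 h at 4°C in Tris-HCl pH 8.0/200 mM NaCl/10% glycerol/0.1% Tween 20 with [³H]-IAA (20 Ci/mmol). Trapped on PEI-treated glass-fibre filters, washed thrice, scintillation counted. Nonspecific binding determined with 1000x cold IAA.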

TIR1-IAA7 K35Q = TIR1-IAA7 K35Q (Arabidopsis thaliana, UniProt Q38825+Q570C0, K35Q); experiment: [3H]-IAA binding at 200 nM, TIR1-IAA7 K35Q; conditions: 200 nM [3H]-IAA, Lys35Gln mutant compared to TIR1-IAA7
TIR1-IAA7 K35Q R36Q = TIR1-IAA7 K35Q R36Q (Arabidopsis thaliana, UniProt Q38825+Q570C0, K35Q/R36Q); experiment: [3H]-IAA binding at 200 nM, TIR1-IAA7 K35Q R36Q; conditions: 200 nM [3H]-IAA, Lys35Gln Arg36Gln mutant compared to TIR1-IAA7
TIR1 = TIR1 (Arabidopsis thaliana, UniProt Q570C0); experiment: [3H]-IAA binding at 200 nM, TIR1 alone; conditions: 200 nM [3H] IAA
Outline: as §4

TIR1-slr = experiment: [3H]-IAA binding at 200 nM, TIR1-ASK1 with slr; design: species or system Arabidopsis thaliana; conditions: 200 nM [3H] IAA, TIR1-ASK1 and slr
Outline: as §4

TIR1-bdl = TIR1-bdl (Arabidopsis thaliana, UniProt Q570C0); experiment: [3H]-IAA binding at 200 nM, TIR1-ASK1 with bdl; conditions: 200 nM [3H] IAA, TIR1-ASK1 and bdl
Outline: as §4

IAA7 = IAA7 (Arabidopsis thaliana, UniProt Q38825); experiment: [3H]-IAA binding at 200 nM, IAA7 alone; conditions: 200 nM [3H] IAA
Outline: as §4

IAA7 DII = IAA7 DII (Arabidopsis thaliana, UniProt Q38825); experiment: [3H]-IAA binding at 200 nM, IAA7 DII peptide alone; conditions: 200 nM [3H] IAA
Outline: as §4

TIR1-ASK1 complex = target: T4, TIR1-ASK1 complex (Arabidopsis thaliana, UniProt Q570C0;Q39255); experiment: SPR
T4 sequence 1: T1 sequence (Q570C0 1-594)
T4 sequence 2: T1 sequence (Q39255 1-160 partner)

Molecule: Nc1c(Cl)c(Cl)nc(C(=O)O)c1Cl [picloram, 4-amino-3,5,6-trichloro-2-pyridinecarboxylic acid]
Ki (TIR1-IAA7): 3900 ± 910 nM
Ki (AFB5-IAA7; Ki (Mean ± SEM), AFB5-IAA7, cold competitor vs [3H] IAA): 54.9 nM and 54.7 nM
dissociation of the TIR1-IAA7 DII complex (SPR) (TIR1-IAA7 DII [1]): rapid dissociation
TIR1 association with the DII peptide (SPR) (TIR1-IAA7 DII [1]): enhanced association with the peptide
TIR1-IAA7 interaction in yeast (β-galactosidase expression) (TIR1-IAA7 interaction): promoted TIR1-IAA7 interaction, but not to the same extent as IAA
assembly of the AFB5-IAA7 complex (SPR) (AFB5-IAA7 DII): promotes rapid assembly

Molecule: O=C(O)COc1ccc(Cl)cc1Cl [2,4-D, 2,4-dichlorophenoxyacetic acid]
Ki (TIR1-IAA7): 248 to 1000 nM
dissociation of the TIR1-IAA7 DII complex (SPR) (TIR1-IAA7 DII [1]): much more rapid dissociation rate
TIR1 association with the DII peptide (SPR) (TIR1-IAA7 DII [1]): enhanced association with the peptide
TIR1-IAA7 interaction in yeast (β-galactosidase expression) (TIR1-IAA7 interaction): promoted TIR1-IAA7 interaction, but not to the same extent as IAA
root elongation [2]: inhibits root growth elongation

TIR1 association with the DII peptide (SPR) (TIR1-IAA7 DII [1]): enhanced association with the peptide
Molecule: O=C(O)Cc1cccc2ccccc12 [1-NAA, 1-naphthaleneacetic acid]
TIR1-IAA7 interaction in yeast (β-galactosidase expression) (TIR1-IAA7 interaction): promoted TIR1-IAA7 interaction, but not to the same extent as IAA

Kd (TIR1-IAA7): 17.8 ± 7.81 nM
Kd (AFB5-IAA7): 51.3 ± 12.6 nM
Kd (TIR1-IAA14): 10.1 nM
Kd (TIR1-IAA3): 17 ± 3.43 nM
Kd (TIR1-IAA17): 33 ± 3 nM
Kd (TIR1-IAA1): 44.3 ± 6.67 nM
Kd (TIR1-IAA28): ~75 nM and 75 nM
Kd (TIR1-IAA12 GWPPVR): 72.5 ± 21.6 nM
Kd (TIR1-IAA31): > 1000 nM
Kd (TIR1-DI-DII): 13.8 ± 4.63 nM
Kd (TIR1-IAA7 DII [3]): 218 nM
TIR1 association with the DII peptide (SPR) (TIR1-IAA7 DII [1]): enhanced association with the peptide
binding of [3H] IAA (TIR1-IAA7^axr2-1): did not bind auxin
auxin binding diminished (TIR1-IAA7 K35Q): around 50%
auxin binding diminished (TIR1-IAA7 K35Q R36Q): around 50%
binding of [3H] IAA (TIR1): lacked appreciable binding
specific binding of [3H] IAA (TIR1-slr): abolish specific auxin binding
specific binding of [3H] IAA (TIR1-bdl): abolish specific auxin binding
binding of [3H] IAA (IAA7): lacked appreciable binding
binding of [3H] IAA (IAA7 DII): lacked appreciable binding
Molecule: O=C(O)Cc1c[nH]c2ccccc12 [IAA, Indole-3-acetic acid]

binding result (TIR1-ASK1 complex): binds
B1: Biotinylated DII IAA7 peptide (SPR) (peptide)
peptide: Biotin-AKAQVVGWPPVRNYRKN
